29 compounds from ChEMBL document CHEMBL1133679, “Synthesis and cytotoxicity of 4-amino-5-oxopyrido[2,3-d]pyrimidine nucleosides” (J Med Chem, 2000) can be followed below.

Common to all, as to type: functional, cell-based
Experiment [1] is described as follows: Cytotoxicity that caused a 50% reduction in absorbance at 490 nm in normal human fibroblast (NHF) cells using MTS assay. The essentials: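 Normal human dermal fibroblasts were cultivated in FGM medium and seeded at 4×10^3 cells per well. Exposure was 0.78–100 μM, diluted in medium from 100 mM DMSO stocks, with a 1% DMSO control. Formazan absorbance at 490 nm was measured by MTS after 72 h. EC50 is the concentration halving absorbance relative to untreated cells.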

A short description of experiment [2]: Cytotoxicity that caused a 50% reduction in absorbance at 490 nm in human prostate cancer HTB-81 cells using MTS assay. A digest of the protocol:
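DU-145 (HTB-81) prostate cancer cells were grown in MEM with 10% fetal bovine serum and 2 mM L-glutamine. They were plated at 4×10^3 per well and treated at 0.78–100 μM from 100 mM DMSO stocks diluted in medium, with a 1% DMSO control. MTS read at 490 nm after 72 h. EC50 is the 50% absorbance drop versus untreated cells.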

In a further experiment the test system is B16. Description: Cytotoxicity that caused a 50% reduction in absorbance at 490 nm in B16 mouse melanoma cells using MTS assay. A digest of the protocol: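 Compounds taken from 100 mM DMSO stocks and diluted in culture medium. Cells seeded at 4×10^3 per well and exposed to 0.78–100 μM. A 1% DMSO control was run in parallel. MTS reagent added after 72 h and formazan read at 490 nm. EC50 is the concentration giving 50% absorbance reduction versus untreated cells.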

For `Nc1ncnc2nccc(O)c12`, the EC50 in experiment [1] (Homo sapiens) is over 100 µM; in experiment [2] (Homo sapiens, HTB-81) it was over 100 µM; in the experiment with B16 (Mus musculus, B16), over 100 µM.

For `Nc1ncnc2c1c(=O)ccn2C1CCC(CO)O1` (stereo unspecified), the half-maximal effective concentration (EC50) came to 60.5 µM in experiment [1] (Homo sapiens); 43.3 µM in experiment [2] (Homo sapiens, HTB-81); 47.1 µM with B16 (Mus musculus, B16).

For `C=C1[C@@H](O)[C@H](n2ccc(=O)c3c(N)ncnc32)O[C@@H]1CO`, the EC50 in experiment [1] (Homo sapiens) was 41.1 µM; in experiment [2] (Homo sapiens, HTB-81), 31.1 µM; with B16 (Mus musculus, B16), 60.5 µM.

Consider `Nc1ncnc2c1c(=O)ccn2[C@@H]1O[C@H](CO)C[C@H]1O`, for which the EC50 in experiment [1] (Homo sapiens) stood at 9.5 µM; in experiment [2] (Homo sapiens, HTB-81) it was 2.6 µM; in the experiment on B16 (Mus musculus, B16), 19 µM.

Regarding `C[C@@H](O)[C@H]1O[C@@H](n2ccc(=O)c3c(N)ncnc32)[C@H](O)[C@@H]1O.C[C@H](O)[C@H]1O[C@@H](n2ccc(=O)c3c(N)ncnc32)[C@H](O)[C@@H]1O`, the EC50 is 16.5 µM in experiment [1] (Homo sapiens); 10 µM in experiment [2] (Homo sapiens, HTB-81); 18.3 µM with B16 (Mus musculus, B16).

On to `Nc1ncnc2c1c(=O)ccn2[C@H]1C[C@H](O)[C@@H](CO)O1`, for which the EC50 came to 5 µM in experiment [1] (Homo sapiens); 3.9 µM in experiment [2] (Homo sapiens, HTB-81); 11.3 µM in the experiment on B16 (Mus musculus, B16).

As to `C=C1[C@H](n2ccc(=O)c3c(N)ncnc32)O[C@H](CO)[C@H]1O`, the EC50 in experiment [1] (Homo sapiens) is over 100 µM; in experiment [2] (Homo sapiens, HTB-81) it was over 100 µM; in the experiment on B16 (Mus musculus, B16), over 100 µM.

For `Nc1ncnc2c1c(=O)ccn2[C@H]1C[C@@H](O)[C@@H](CO)O1`, the EC50 turned out to be 38.9 µM in experiment [1] (Homo sapiens); 26.6 µM in experiment [2] (Homo sapiens, HTB-81); 68.9 µM in the experiment with B16 (Mus musculus, B16).

Turning to `Nc1ncnc2c1c(=O)ccn2[C@@H]1OC(CO)(CO)[C@@H](O)[C@H]1O`, the EC50 in experiment [1] (Homo sapiens) was over 100 µM; in experiment [2] (Homo sapiens, HTB-81) it was over 100 µM; with B16 (Mus musculus, B16), over 100 µM.

As to `N=c1ncn(C2OC(CO)[C@@H](O)[C@@H]2O)c2nccc(O)c12` (stereo partly specified), the concentration for a half-maximal effect (EC50) in experiment [1] (Homo sapiens) was over 100 µM; in experiment [2] (Homo sapiens, HTB-81), over 100 µM; in the experiment on B16 (Mus musculus, B16) it was over 100 µM.

For the compound `C=C[C@]1(CO)OC(n2ccc(=O)c3c(N)ncnc32)[C@H](O)[C@@H]1O` (stereo partly specified), the EC50 in experiment [1] (Homo sapiens) was 76.8 µM; in experiment [2] (Homo sapiens, HTB-81), 34.2 µM; with B16 (Mus musculus, B16), 99.7 µM.

As for `Nc1ncnc2c1c(=O)ccn2C1O[C@H](CO)[C@@H](O)[C@@H]1O` (stereo partly specified), the EC50 in experiment [1] (Homo sapiens) was found to be 23.2 µM; in experiment [2] (Homo sapiens, HTB-81), 21.9 µM; in the experiment on B16 (Mus musculus, B16), 33.2 µM.

Consider `C#C[C@]1(O)C(n2ccc(=O)c3c(N)ncnc32)O[C@H](CO)[C@H]1O` (stereo partly specified), for which the EC50 in experiment [1] (Homo sapiens) turned out to be 65.1 µM; in experiment [2] (Homo sapiens, HTB-81), 29.3 µM; with B16 (Mus musculus, B16) it was 81 µM.

In the case of `C[C@]1(CO)OC(n2ccc(=O)c3c(N)ncnc32)[C@H](O)[C@@H]1O` (stereo partly specified), the EC50 was 29.9 µM in experiment [1] (Homo sapiens); 19.7 µM in experiment [2] (Homo sapiens, HTB-81); 55.5 µM in the experiment on B16 (Mus musculus, B16).

`C[C@]1(O)C(n2ccc(=O)c3c(N)ncnc32)O[C@H](CO)[C@H]1O` (stereo partly specified): the EC50 is over 100 µM in experiment [1] (Homo sapiens); 46.7 µM in experiment [2] (Homo sapiens, HTB-81); 85.5 µM in the experiment on B16 (Mus musculus, B16).

Turning to `CC[C@]1(CO)OC(n2ccc(=O)c3c(N)ncnc32)[C@H](O)[C@@H]1O` (stereo partly specified), the EC50 in experiment [1] (Homo sapiens) worked out at 65.1 µM; in experiment [2] (Homo sapiens, HTB-81) it was 36.7 µM; with B16 (Mus musculus, B16), 96 µM.

On to `C#C[C@]1(O)[C@@H](CO)OC(n2ccc(=O)c3c(N)ncnc32)[C@@H]1O` (stereo partly specified), for which the EC50 is over 100 µM in experiment [1] (Homo sapiens); over 100 µM in experiment [2] (Homo sapiens, HTB-81); over 100 µM in the experiment on B16 (Mus musculus, B16).

Consider `N=c1ncn(C2O[C@H](CO)[C@@H](O)[C@H]2O)c2nccc(O)c12` (stereo partly specified), for which the EC50 in experiment [1] (Homo sapiens) was determined as 7.3 µM; in experiment [2] (Homo sapiens, HTB-81), 7.3 µM.

Turning to `C=CC[C@@H](O)[C@H]1OC(n2ccc(=O)c3c(N)ncnc32)[C@H](O)[C@@H]1O` (stereo partly specified), the 50% effective concentration (EC50) in experiment [1] (Homo sapiens) worked out at 72 µM; in experiment [2] (Homo sapiens, HTB-81), 35.3 µM; in the experiment with B16 (Mus musculus, B16), 66.3 µM.

Take `C#C[C@@]1(O)[C@@H](CO)OC(n2ccc(=O)c3c(N)ncnc32)[C@@H]1O` (stereo partly specified): the EC50 was 6.45 µM in experiment [1] (Homo sapiens); 0.68 µM in experiment [2] (Homo sapiens, HTB-81); 2.48 µM in the experiment on B16 (Mus musculus, B16).

Turning to `C[C@@]1(O)[C@@H](CO)OC(n2ccc(=O)c3c(N)ncnc32)[C@@H]1O` (stereo partly specified), the EC50 in experiment [1] (Homo sapiens) was found to be 10.4 µM; in experiment [2] (Homo sapiens, HTB-81) it was 4.44 µM; with B16 (Mus musculus, B16) it was 31.6 µM.

`Nc1ncnc2c1c(=O)ccn2C1O[C@H](CO)[C@H](O)[C@H]1O` (stereo partly specified): the EC50 stood at 20.7 µM in experiment [1] (Homo sapiens); 0.73 µM in experiment [2] (Homo sapiens, HTB-81); 5.9 µM in the experiment with B16 (Mus musculus, B16).

As for `CCC[C@@H](O)[C@H]1OC(n2ccc(=O)c3c(N)ncnc32)[C@H](O)[C@@H]1O` (stereo partly specified), the EC50 was determined as 41.1 µM in experiment [1] (Homo sapiens); 20.4 µM in experiment [2] (Homo sapiens, HTB-81); 51.6 µM with B16 (Mus musculus, B16).

As to `C#C[C@@H](O)[C@H]1O[C@@H](n2ccc(=O)c3c(N)ncnc32)[C@H](O)[C@@H]1O.C#C[C@H](O)[C@H]1O[C@@H](n2ccc(=O)c3c(N)ncnc32)[C@H](O)[C@@H]1O` (mixture of isomers), the EC50 in experiment [1] (Homo sapiens) was 15.3 µM; in experiment [2] (Homo sapiens, HTB-81), 6.1 µM; in the experiment with B16 (Mus musculus, B16) it was 17.2 µM.

Take `CC[C@@H](O)[C@H]1O[C@@H](n2ccc(=O)c3c(N)ncnc32)[C@H](O)[C@@H]1O.CC[C@H](O)[C@H]1O[C@@H](n2ccc(=O)c3c(N)ncnc32)[C@H](O)[C@@H]1O` (mixture of isomers): the EC50 in experiment [1] (Homo sapiens) was 18.9 µM; in experiment [2] (Homo sapiens, HTB-81), 17.3 µM; with B16 (Mus musculus, B16), 16.3 µM.

On to `Nc1ncnc2c1c(=O)ccn2[C@@H]1O[C@H](CO)[C@@H](O)[C@H]1O` (stereo in doubt; 1b), for which the EC50 in experiment [1] is 0.08 µM; in experiment [2] (htb-81), 0.06 µM; in the experiment with B16 (b16), 0.06 µM.

Turning to `Nc1ncnc2c1c(=O)ccn2[C@@H]1O[C@H](CO)[C@@H](O)[C@H]1O` (stereo in doubt; 1b-L), the EC50 (in experiment [1]; in experiment [2] (htb-81); in the experiment on B16 (b16)) was over 100 µM in each case.

Turning to `COc1cccc2c1C(=O)c1c(O)c3c(c(O)c1C2=O)C[C@@](O)(C(C)=O)C[C@@H]3O[C@H]1C[C@H](N)[C@H](O)[C@H](C)O1` [DAUNORUBICIN], the EC50 in experiment [1] (Homo sapiens) stood at 0.22 µM; in experiment [2] (Homo sapiens, HTB-81) it was 0.058 µM; in the experiment on B16 (Mus musculus, B16), 0.16 µM.

Turning to `N#Cc1cn([C@@H]2O[C@H](CO)[C@@H](O)[C@H]2O)c2ncnc(N)c12` [TOYOCAMYCIN], the EC50 in experiment [1] (Homo sapiens) was determined as 0.004 µM; in experiment [2] (Homo sapiens, HTB-81) it was 0.012 µM; in the experiment with B16 (Mus musculus, B16), 0.005 µM.
